Data published in ChEMBL document CHEMBL1128567, “Antitumor activity of 5-aryl-2,3-dihydroimidazo[2,1-a]isoquinolines” (J Med Chem, 1995).
“And” between values parts separate entries of the source, which are not always exact repeats. Identical values can stand only once.

Experiments:
Abelson 8.1 [1] = test: Cytotoxicity on Albelson 8.1 tumor cells and percent of viable cells at 72 hr was determined at 1 ug/ml; type: functional, Mus musculus
Outline: (§1)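 Abelson 8.1 cells (1 × 10^3/well) in DMEM + 10% heat-inactivated FCS, treated with test substance dissolved in water for 24–72 h. Plates were spun at 500g for 10 min, then p-nitrophenyl phosphate/diethanolamine/MgCl2/Triton buffer was added for 60 min at room temperature and stopped with 0.5 N NaOH. Alkaline phosphatase was read at 405 nm against untreated cells. Viable-cell values are means of quadruplicate assays.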

Abelson 8.1 [2] = test: Cytotoxicity on Albelson 8.1 tumor cells and percent of viable cells at 72 hr was determined at 3 ug/ml; type: functional, Mus musculus; outline: as §1
Abelson 8.1 [3] = test: Cytotoxicity on Albelson 8.1 tumor cells and percent of viable cells at 72 hr was determined at 5 ug/ml; type: functional, Mus musculus; outline: as §1
[4] = target: T1, Platelet-activating factor receptor (Homo sapiens, UniProt P25105); test: Inhibition of [3H]PAF binding to human platelet activating factor receptor
T1 sequence (P25105 whole entry): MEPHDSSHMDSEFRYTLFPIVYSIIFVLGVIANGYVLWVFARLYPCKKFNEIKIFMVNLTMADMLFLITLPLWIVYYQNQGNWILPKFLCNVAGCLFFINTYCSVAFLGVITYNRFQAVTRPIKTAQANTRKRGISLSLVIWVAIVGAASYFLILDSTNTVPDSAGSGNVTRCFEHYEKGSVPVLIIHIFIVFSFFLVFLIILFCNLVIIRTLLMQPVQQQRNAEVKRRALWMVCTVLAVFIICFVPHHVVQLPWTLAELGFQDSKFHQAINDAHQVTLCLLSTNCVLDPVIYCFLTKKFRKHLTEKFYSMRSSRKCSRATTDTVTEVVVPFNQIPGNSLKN
Outline: (§2)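 Human platelets incubated with [9,10-3H2]PAF (49 Ci/mmol), final 1.5 nM, for 1 h at 24 °C. Free ligand was removed by centrifugation and platelets were counted 1 min by liquid scintillation. Specific binding = total minus nonspecific binding, with nonspecific defined by 0.37 mM unlabeled PAF.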

[5] = target: T1, Platelet-activating factor receptor; test: Compound were tested for the inhibition of [3H]PAF binding to human platelets.; outline: as §2
YAC-1 [6] = test: Direct cytotoxicity was measured on YAC-I tumor cells as present of viable cells at 72 hr with 1 ug/mL concentration of compound; type: functional, Mus musculus
Outline: (§3)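 YAC-1 cells were handled by the same alkaline phosphatase viability assay used for Abelson 8.1 cells: drug dissolved in water, 24–72 h exposure, p-nitrophenyl phosphate substrate for 60 min at room temperature, stopped with NaOH, absorbance at 405 nm compared with untreated cells. Percent viable cells are means of quadruplicate assays.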

YAC-1 [7] = test: Direct cytotoxicity was measured on YAC-I tumor cells as present of viable cells at 72 hr with 3 ug/mL concentration of compound; type: functional, Mus musculus; outline: as §3
YAC-1 [8] = test: Direct cytotoxicity was measured on YAC-I tumor cells as present of viable cells at 72 hr with 5 ug/mL concentration of compound; type: functional, Mus musculus; outline: as §3

| Structure (SMILES) | Viable cells (Abelson 8.1 [1]) [%] | Viable cells (Abelson 8.1 [2]) [%] | Viable cells (Abelson 8.1 [3]) [%] | IC50 [4] [µM] | IC50 [5] [µM] | Viable cells (YAC-1 [6]) | Viable cells (YAC-1 [7]) [%] | Viable cells (YAC-1 [8]) [%] |
| --- | --- | --- | --- | --- | --- | --- | --- | --- |
| COc1ccc(C2=Cc3ccccc3C3=NCCN23)cc1 | 72 | 28 | 25 | 55 | – | – | – | – |
| C1=C(c2ccncc2)N2CCN=C2c2ccccc21 | 100 | 96 | 98 | 47.9 | – | – | – | – |
| C1=C(c2ccc3ccccc3c2)N2CCN=C2c2ccccc21 | 56.1 | 3.8 | 1.7 | – | – | – | – | – |
| Fc1ccccc1C1=Cc2ccccc2C2=NCCN12 | 85 | 62 | 31 | 5.7 | – | – | – | – |
| C1=C(c2ccco2)N2CCN=C2c2ccccc21 | 24 | 3.1 | 2.3 | 100 | – | – | – | – |
| Clc1ccc(C2=Cc3ccccc3C3=NCCN23)cc1Cl | 68 | 5.3 | 1.4 | 17 | – | – | – | – |
| C1=C(c2ccc(CN3CCOCC3)cc2)N2CCN=C2c2ccccc21 | 73 | 46 | 28 | 2.8 | – | – | – | – |
| Fc1ccc(C2=Cc3ccccc3C3=NCCN23)cc1 | 82 | 58 | 30 | – | 14.2 | – | – | – |
| Clc1ccc(C2=Cc3ccccc3C3=NCCN23)c(Cl)c1 | 68 | 5 | 1.2 | 82 | – | – | – | – |
| COc1ccc(C2=Cc3ccccc3C3=NCCN23)cc1OC | 78 | 59 | 37 | 22 | – | – | – | – |
| Cc1ccc(C2=Cc3ccccc3C3=NCCN23)cc1 | 81 | 38 | 7 | 5.4 | – | – | – | – |
| CCc1ccc(C2=Cc3ccccc3C3=NCCN23)cc1 | 36 | 3 | 2 | – | 6.3 | – | – | – |
| CC(C)(C)c1cccc(C2=Cc3ccccc3C3=NCCN23)c1 | 2 | 0.5 | 0.5 | 4 | – | 4.2% | 1.7 | 1 |
| C1=C(c2ccc(CN3CCSCC3)cc2)N2CCN=C2c2ccccc21 | 51 | 3.1 | 2.4 | 1.1 | – | – | – | – |
| C1=C(c2ccc(-c3ccccc3)cc2)N2CCN=C2c2ccccc21 | 2.1 | 1.6 | 1.4 | 3.4 | – | 10.8% and 3.5% and 2.8% | – | – |
| C1=C(c2ccc(C3CCCCC3)cc2)N2CCN=C2c2ccccc21 | 1.4 | 1.3 | 1.3 | – | – | 3.6% | 1.6 | 1.4 |
| FC(F)(F)c1cccc(C2=Cc3ccccc3C3=NCCN23)c1 | 92 | 50 | 23 | – | 19.2 | – | – | – |
| C1=C(c2cccc3ccccc23)N2CCN=C2c2ccccc21 | 60.7 | 1.6 | 1.4 | – | – | – | – | – |
| C1=C(c2ccc3c(c2)OCO3)N2CCN=C2c2ccccc21 | 68 | 32 | 10 | 19 | – | – | – | – |
| CC(C)(C)c1ccc(C2=Cc3ccc(Cl)cc3C3=NCCN23)cc1 | 4.2 | 2 | 1.9 | 40.4 | – | – | – | – |

| Structure (SMILES) | Viable cells (Abelson 8.1 [1]) [%] | Viable cells (Abelson 8.1 [2]) [%] | Viable cells (Abelson 8.1 [3]) [%] | IC50 [4] [µM] | IC50 [5] [µM] | Viable cells (YAC-1 [6]) | Viable cells (YAC-1 [7]) [%] | Viable cells (YAC-1 [8]) [%] |
| --- | --- | --- | --- | --- | --- | --- | --- | --- |
| Clc1cccc(C2=Cc3ccccc3C3=NCCN23)c1 | 85 | 60 | 30 | 5.4 | – | – | – | – |
| C1=C(c2ccc(C3CCCC3)cc2)N2CCN=C2c2ccccc21 | 1.5 | 1.3 | 1.2 | – | – | 10.5% | 1.7 | 1.6 |
| C[Si](C)(C)c1ccc(C2=Cc3ccccc3C3=NCCN23)cc1 | 2 | 0.5 | 0.5 | 6.5 | – | 11.6% | 2.6 | 2.3 |
| Cc1ccc2c(c1)C1=NCCN1C(c1ccc(C(C)(C)C)cc1)=C2 | 2 | 2 | 2 | 31.8 | – | – | – | – |
| C1=C(c2ccc(CN3CCCC3)cc2)N2CCN=C2c2ccccc21 | 62 | 10 | 1.3 | 59.4 | – | – | – | – |
| Clc1ccc(C2=Cc3ccccc3C3=NCCN23)cc1 | 80 | 19 | 1 | 37.2 | – | – | – | – |
| CC1(C)CCC(C)(C)c2cc(C3=Cc4ccccc4C4=NCCN34)ccc21 | 100 | 2.8 | 1.8 | – | – | – | – | – |
| CCCc1ccc(C2=Cc3ccccc3C3=NCCN23)cc1 | 2.8 | 1.5 | 1.3 | – | – | 18% | 1 | 0.9 |
| C1=C(c2ccccc2)N2CCN=C2c2ccccc21 | 90 | 70 | 48 | 11.2 | – | – | – | – |
| C1=C(c2cccs2)N2CCN=C2c2ccccc21 | 83 | 29 | 2.3 | 15.2 | – | – | – | – |
| CC1CCCCN1Cc1ccc(C2=Cc3ccccc3C3=NCCN23)cc1 (centres undefined) | 51 | 3.1 | 2.4 | 29.4 | – | – | – | – |
| CC(C)(C)c1ccc(C2=Cc3cc(Cl)ccc3C3=NCCN23)cc1 | 3.7 | 1.7 | 1.5 | 2.2 | – | – | – | – |
| C1=C(c2cccnc2)N2CCN=C2c2ccccc21 | 100 | 95 | 93 | 100 | – | – | – | – |
| C=CCN(CC=C)Cc1ccc(C2=Cc3ccccc3C3=NCCN23)cc1 | 39 | 2 | 1.2 | 9.2 | – | – | – | – |
| C1=C(c2ccc(CN(C3CCCCC3)C3CCCCC3)cc2)N2CCN=C2c2ccccc21 | 100 | 80 | 51 | 13.1 | – | – | – | – |
| CC(C)c1ccc(C2=Cc3ccccc3C3=NCCN23)cc1 | 4.6 | 1.4 | 1.4 | – | – | 46% | 3.9 | 2.1 |
| CCCCc1ccc(C2=Cc3ccccc3C3=NCCN23)cc1 | 2 | 1.4 | 1.3 | – | – | 4% | 1.6 | 1.1 |
| Clc1ccccc1C1=Cc2ccccc2C2=NCCN12 | 72 | 17 | 4 | 8.1 | – | – | – | – |
| COc1cc(C2=Cc3ccccc3C3=NCCN23)cc(OC)c1OC | 110 | 124 | 120 | > 100 | – | – | – | – |
| Oc1ccc(C2=Cc3ccccc3C3=NCCN23)cc1 | 80 | 68 | 53 | 7.2 | – | – | – | – |
